Experimental findings from ChEMBL document CHEMBL3525966, “Compartmental and enzyme kinetic modeling to elucidate the biotransformation pathway of a centrally acting antitrypanosomal prodrug” (Drug Metab Dispos, 2013) are described below.

The Vmax is the top rate of the reaction or transport when substrate is in excess.

Structures are written as SMILES.

Series [1] is described as follows: Drug metabolism in sandwich-cultured human hepatocytes treated with 10 uM DB868 after 4 hrs of incubation by HPLC-MS/MS analysis. In kind it is ADME, cell-based, Hepatocyte. Put shortly:
(§1)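 Sandwich-cultured hepatocytes were used on day 5 (human) or day 4 (rat) and rinsed with warm phenol-red-free DMEM. They were then exposed to 10 µM DB868 (0.1–0.2% DMSO) at 37°C. Medium and methanol/water cell lysates were collected at 0.5, 2, 4 and 24 h. Analytes were quantified by HPLC/MS/MS with deuterated internal standards; protein by Bradford. Replicates: 6 (human) or 4 (rat).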

Series [2] is described as follows: Drug metabolism in sandwich-cultured human hepatocytes treated with 10 uM DB868 after 24 hrs of incubation by HPLC-MS/MS analysis. Format: ADME, cell-based, Hepatocyte. Put shortly:
as §1

Series [3] deals with Liver microsome. Kind of series: Prodrug conversion in rat liver microsomes assessed as elution time treated with 10 uM DB868 after 180 mins incubation by HPLC-UV chromatography. To be noted: 3 h. Format: ADME. Put shortly: (§2)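 HLM or RLM (0.5 mg/mL) were incubated in triplicate in 100 mM phosphate pH 7.4 with 10 mM MgCl2 and an NADPH-regenerating system (1 mM NADP+, glucose 6-phosphate, G6PDH). DB868 was 10 µM. Sampled up to 180 min. Prodrug and metabolites were measured by HPLC-UV at 359 nm and expressed relative to initial prodrug; DB829 LLOQ 50 nM.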

Series [4] concerns the target T1, Cytochrome P450 1A2 (Homo sapiens, UniProt P05177).
T1 sequence (P05177 whole entry): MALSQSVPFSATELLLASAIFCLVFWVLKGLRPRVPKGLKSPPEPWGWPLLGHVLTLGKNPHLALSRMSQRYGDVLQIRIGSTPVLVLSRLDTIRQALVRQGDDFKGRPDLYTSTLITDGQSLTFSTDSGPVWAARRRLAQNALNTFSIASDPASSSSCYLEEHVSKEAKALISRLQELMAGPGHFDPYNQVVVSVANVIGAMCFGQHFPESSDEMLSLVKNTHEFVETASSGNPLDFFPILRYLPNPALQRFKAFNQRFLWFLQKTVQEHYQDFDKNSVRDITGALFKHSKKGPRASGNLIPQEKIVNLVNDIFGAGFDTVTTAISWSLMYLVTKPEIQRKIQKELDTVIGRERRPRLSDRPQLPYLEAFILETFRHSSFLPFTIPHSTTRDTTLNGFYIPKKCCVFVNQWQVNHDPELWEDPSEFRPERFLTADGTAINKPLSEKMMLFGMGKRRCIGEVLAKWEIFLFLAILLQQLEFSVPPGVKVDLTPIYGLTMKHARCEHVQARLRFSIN
Kind of series: Activity at human recombinant CYP1A2-mediated drug metabolism treated with 5 uM DB868 after 180 mins incubation by HPLC-UV chromatography. To be noted: recombinant enzyme, 15 min, in the assay text read “15 mins” for “180 mins”. Format: ADME. In short, it runs like this:
(§3)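 Insect-cell-expressed human or rat P450 (with NADPH-P450 reductase, some also with cytochrome b5) at 0.1 pmol/µL in 100 mM potassium phosphate pH 7.4 with 10 mM MgCl2. DB868 (for M1) or M1 (for M2) was added at 5 µM (0.5% DMSO) and started with 2 mM NADPH. Stopped after 15 min with ice-cold acetonitrile, then HPLC-UV. Duplicate incubations.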

The target in series [5] is T2, Cytochrome P450 1A2 (Rattus norvegicus, UniProt P04799).
T2 sequence (P04799 whole entry): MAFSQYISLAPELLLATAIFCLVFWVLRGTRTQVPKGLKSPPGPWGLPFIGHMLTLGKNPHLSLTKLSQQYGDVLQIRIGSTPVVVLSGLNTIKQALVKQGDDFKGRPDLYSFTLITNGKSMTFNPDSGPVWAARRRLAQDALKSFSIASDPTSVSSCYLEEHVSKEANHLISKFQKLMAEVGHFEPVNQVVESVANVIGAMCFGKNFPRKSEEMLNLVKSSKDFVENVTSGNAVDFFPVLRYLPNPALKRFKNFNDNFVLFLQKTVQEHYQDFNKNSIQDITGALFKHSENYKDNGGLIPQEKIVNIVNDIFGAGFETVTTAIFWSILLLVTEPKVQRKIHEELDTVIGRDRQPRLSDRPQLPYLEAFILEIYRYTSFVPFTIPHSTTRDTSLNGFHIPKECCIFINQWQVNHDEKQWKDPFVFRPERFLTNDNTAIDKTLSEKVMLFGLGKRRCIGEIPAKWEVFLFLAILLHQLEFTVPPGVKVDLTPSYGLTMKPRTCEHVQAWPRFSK
The series can be described thus: Drug metabolism in rat recombinant CYP1A2 treated with at 5 uM DB868 after 180 mins incubation by HPLC-UV chromatography. In kind it is ADME. To be noted: recombinant enzyme, 15 min, in the assay text read “15 mins” for “180 mins”. In short, it runs like this: as §3

In series [6] the test system is Liver microsome. Kind of series: Prodrug conversion in human liver microsomes assessed as elution time treated with 10 uM DB868 after 180 mins incubation by HPLC-UV chromatography. Format: ADME. To be noted: 3 h. Put shortly: as §2
(In general: Microsomes from liver hold many membrane-bound enzymes, among them those of drug oxidation.)

Another series concerns the target T3, Cytochrome P450 4F1 (Rattus norvegicus, UniProt P33274).
T3 sequence (P33274 whole entry): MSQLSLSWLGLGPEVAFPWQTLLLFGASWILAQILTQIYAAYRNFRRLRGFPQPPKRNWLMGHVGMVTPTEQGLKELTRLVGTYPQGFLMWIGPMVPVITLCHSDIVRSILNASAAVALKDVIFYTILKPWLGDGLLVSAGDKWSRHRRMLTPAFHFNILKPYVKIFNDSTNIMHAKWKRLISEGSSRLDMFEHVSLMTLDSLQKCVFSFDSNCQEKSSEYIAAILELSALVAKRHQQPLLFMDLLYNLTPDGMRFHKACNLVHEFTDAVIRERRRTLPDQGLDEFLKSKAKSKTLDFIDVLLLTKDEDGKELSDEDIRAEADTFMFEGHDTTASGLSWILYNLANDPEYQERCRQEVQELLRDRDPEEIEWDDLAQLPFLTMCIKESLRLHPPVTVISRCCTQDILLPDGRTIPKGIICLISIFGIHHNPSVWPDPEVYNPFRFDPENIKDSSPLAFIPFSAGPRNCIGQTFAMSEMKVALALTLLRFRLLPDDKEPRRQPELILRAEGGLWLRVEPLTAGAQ
The series can be described thus: Drug metabolism in rat recombinant […] treated with at 5 uM DB868 after 180 mins incubation by HPLC-UV chromatography. Format: ADME. The note with it: recombinant enzyme, 3 h.

Series [7] can be described thus: Drug metabolism in sandwich-cultured rat hepatocytes treated with 10 uM DB868 after 4 hrs of incubation by HPLC-MS/MS analysis. Format: ADME, cell-based, Hepatocyte. Put shortly: as §1
For series [8], the system named is Liver microsome. The series can be described thus: Drug metabolism in human liver microsomes assessed as (3Z,3'Z)-6,6'-(furan-2,5-diyl)bis(N'-hydroxynicotinimidamide) formation measured per mg of protein by HPLC-MS/MS analysis. In kind it is ADME. Put shortly: (§4)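 M2 formation kinetics: HLM (0.5 mg/mL) with M1 at 0.1–25 µM in phosphate pH 7.4 with MgCl2, started with 2 mM NADPH. Run 5 min in triplicate under initial-rate conditions. Quantified by HPLC/MS/MS and fitted to the Hill equation (S50, Vmax, n).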

Series [9] concerns Liver microsome. The series can be described thus: Drug metabolism in human liver microsomes assessed as (3Z,3'Z)-6,6'-(furan-2,5-diyl)bis(N'-hydroxynicotinimidamide) formation measured by HPLC-MS/MS analysis. Format: ADME. In short, it runs like this: as §4
The target in the next series is T4, Cytochrome P450 4F2 (Homo sapiens, UniProt P78329).
T4 sequence (P78329 whole entry): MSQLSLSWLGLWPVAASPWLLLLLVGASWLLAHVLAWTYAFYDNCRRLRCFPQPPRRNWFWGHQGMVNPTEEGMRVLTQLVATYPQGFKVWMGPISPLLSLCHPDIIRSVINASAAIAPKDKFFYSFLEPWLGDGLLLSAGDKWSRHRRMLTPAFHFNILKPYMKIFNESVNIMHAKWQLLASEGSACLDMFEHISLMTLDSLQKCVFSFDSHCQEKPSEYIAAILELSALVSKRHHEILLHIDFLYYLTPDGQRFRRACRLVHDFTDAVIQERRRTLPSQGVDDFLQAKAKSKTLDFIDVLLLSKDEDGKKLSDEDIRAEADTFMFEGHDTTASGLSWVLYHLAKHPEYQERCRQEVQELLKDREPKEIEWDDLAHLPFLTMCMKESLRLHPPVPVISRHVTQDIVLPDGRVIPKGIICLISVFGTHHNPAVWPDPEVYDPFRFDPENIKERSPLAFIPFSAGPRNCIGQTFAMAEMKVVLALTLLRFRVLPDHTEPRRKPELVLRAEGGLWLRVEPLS
Kind of series: Activity at human recombinant CYP4F2-mediated drug metabolism treated with 5 uM DB868 […] by HPLC-UV chromatography. In kind it is ADME. The note with it: recombinant enzyme, 3 h.

The target in series [10] is T5, Cytochrome P450 3A4 (Homo sapiens, UniProt P08684). The series can be described thus: Activity at human recombinant CYP3A4-mediated drug metabolism treated with 5 uM DB868 after 180 mins incubation by HPLC-UV chromatography. In kind it is ADME. To be noted: recombinant enzyme, 15 min, in the assay text read “15 mins” for “180 mins”. Put shortly:
as §3

Series [11] deals with T5, Cytochrome P450 3A4. Kind of series: Drug metabolism in human recombinant CYP3A4 treated with at 5 uM DB868 after 15 mins incubation by HPLC-UV chromatography. The note with it: recombinant enzyme.
Series [12] can be described thus: Drug metabolism in sandwich-cultured rat hepatocytes treated with 10 uM DB868 after 24 hrs of incubation by HPLC-MS/MS analysis. Format: ADME, cell-based, Hepatocyte. Put shortly: as §1
Series [13] relates to Liver microsome. Kind of series: Prodrug conversion in rat liver microsomes treated with 10 uM DB868 after 180 mins incubation by HPLC-UV chromatography. In kind it is ADME. The note with it: 3 h. In short, it runs like this: as §2
In series [14] the test system is Liver microsome. The series can be described thus: Drug level in human liver microsomes treated with 10 uM DB868 prodrug after 180 mins incubation by HPLC-UV chromatography relative to initial prodrug concentration. In kind it is ADME. To be noted: 3 h. In short, it runs like this: as §2
Series [15] is described as follows: Ratio of drug metabolism in sandwich-cultured human hepatocytes to drug metabolism in sandwich-cultured rat hepatocytes treated with 10 uM DB868 after 24 hrs of incubation by HPLC-MS/MS analysis.

T5 sequence (P08684 whole entry): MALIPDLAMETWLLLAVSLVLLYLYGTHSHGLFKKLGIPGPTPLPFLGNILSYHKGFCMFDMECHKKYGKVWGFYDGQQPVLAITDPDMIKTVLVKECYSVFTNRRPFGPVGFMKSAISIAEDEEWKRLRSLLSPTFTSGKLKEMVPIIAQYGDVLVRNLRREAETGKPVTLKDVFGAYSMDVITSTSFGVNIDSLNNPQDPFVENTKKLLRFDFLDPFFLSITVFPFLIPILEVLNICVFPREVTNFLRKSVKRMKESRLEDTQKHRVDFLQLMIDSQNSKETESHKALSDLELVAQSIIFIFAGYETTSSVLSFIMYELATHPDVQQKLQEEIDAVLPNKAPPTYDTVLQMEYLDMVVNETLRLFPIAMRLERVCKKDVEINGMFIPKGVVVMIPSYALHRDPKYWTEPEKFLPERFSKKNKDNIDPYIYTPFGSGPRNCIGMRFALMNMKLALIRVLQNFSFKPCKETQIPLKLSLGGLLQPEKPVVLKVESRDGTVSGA

In the case of `N=C(NO)c1ccc(-c2ccc(-c3ccc(C(=N)NO)cn3)o2)nc1`, the Drug metabolism entry (in series [1]; in series [2]; on Cytochrome P450 1A2 [4]; at Cytochrome P450 1A2 [5]) was “metabolite_detected” in each case. Also, the Retention_time in the series with Liver microsome [3] and with Liver microsome [6] was 10.5 min each time.
As to `CO/N=C(/N)c1ccc(-c2ccc(-c3ccc(/C(N)=N/O)cn3)o2)nc1`, the Drug metabolism result (on Cytochrome P450 4F1; in series [1]; in [7]; on Cytochrome P450 4F2; on Cytochrome P450 1A2 [4]; at Cytochrome P450 3A4 [10]) was “metabolite_detected” each time. For the same molecule, the Drug metabolism entry on Cytochrome P450 1A2 [5] and at Cytochrome P450 3A4 [11] was “metabolite_detected” throughout. In addition, the maximal velocity (Vmax) in the series with Liver microsome [8] is recorded as 180 pmol/min. The S50 in the series on Liver microsome [9] was determined as 18 µM. In addition, the Retention_time in the series on Liver microsome [3] and in the series on Liver microsome [6] was 14.5 min each time.
On to `Cl.N=C(N)c1ccc(-c2ccc(-c3ccc(C(=N)N)cn3)o2)nc1`, for which the Drug metabolism entry in [2] is given as “metabolite_detected”; in [12] it was “metabolite_detected”; in the series with Liver microsome [13], “metabolite_not_detected”; in the series on Liver microsome [14] it was “metabolite_detected”. In the series with Liver microsome [6], the Retention_time turned out to be 5.8 min. Further, the Ratio in series [15] was found to be 7800.
`CO/N=C(\N)c1ccc(-c2ccc(-c3ccc(C(=N)N)cn3)o2)nc1`: the Drug metabolism entry in [1], in [7], in [2] and in series [12] was “metabolite_detected” each time. Further, the Retention_time with Liver microsome [3] and in the series on Liver microsome [6] was 12.3 min in each case.
For the molecule `N=C(N)c1ccc(-c2ccc(-c3ccc(/C(N)=N/O)cn3)o2)nc1`, the Retention_time with Liver microsome [3] and in the series with Liver microsome [6] was 8.3 min in each case.
